HUVEC prolif 384: human endothelial cell proliferation inhibition. viability, % at 10 µM (by protocol). hit rate 1.1% among 86,000. HUVEC proliferation, CellTiter-Glo luminescence, 72 h; stronger effect = lower value. AID 648;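 active = viability at or below 30%; inactive = viability above 30%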;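 note: 100% = median luminescence of DMSO-only cell control wells on each plate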
H69AR inhibit: growth inhibitors of human H69AR lung tumor cells | AID 598 | H69AR lung tumor viability, ATP luminescence, 72 h; stronger effect = lower value | viability, % at 10 µM | hit rate 6% among 85,000;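 active = viability at or below 40%; inactive = viability above 40%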;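 note: multidrug resistant small cell line overexpressing MRP-1 efflux transporter; 100% = mean luminescence of untreated control wells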
Fibroblast inh: blocks proliferation of human lung fibroblasts; hit rate 1.1% among 85,000; AID 719; viability, % at 10 µM; LL 47 human lung fibroblast viability, ATP luminescence; stronger effect = lower value;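 active = viability at or below 50% in the single dose screen; inactive = viability above 50%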;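 note: compound exposure lasted 72 h before the ATP readout; 100% = median luminescence of untreated cell-only wells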
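Signal: luminescent ATP detection, CellTiter-Glo; assay system: LL 47 human lung fibroblasts; input: 1,150 cells/well; incubation: overnight cell rest, 72 h compound treatment at 37 °C; measure: % viability versus median cells-only luminescence; medium: IMEM growth medium with 15% fetal bovine serum; dosing: compound addition at 0.1% DMSO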
PTEN del growth: PTEN-deleted cell growth suppression. viability, % at 10 µM. hit rate 1.2% among 140,000. HCT116 PTEN-null viability, CellTiter-Glo, 60 h; stronger effect = lower value;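 active = viability at or below a set limit, 4 SD under the median of all tested compounds, cut at about 3.7% in these data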;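 note: PTEN knockout HCT116 line with beta catenin targeted HCT116 as companion control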
bCat KO growth: beta-catenin-lacking colon tumor cell growth suppression. HCT116 beta-catenin knockout viability, CellTiter-Glo, 60 h; stronger effect = lower value. viability, % at 10 µM. hit rate 1.5% among 140,000. AID 818;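 active = viability at or under a set limit, the compound median less 4 SD, cut at about 6% in these data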;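 note: 0% = Hyamine 1622 control at 20 µM and 100% = untreated cell control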
An asterisk follows results filed as active; . = no result shown. Only a selection was taken, and hits are over-represented in it overall.

SMILES	HUVEC prolif 384	H69AR inhibit	Fibroblast inh	PTEN del growth	bCat KO growth
CCC(C)n1c(=O)c(C(=O)Nc2ccccc2S(N)(=O)=O)c(O)c2ccccc21 (centres undefined)	69.5	26.9*	101.5	5.5	9.1
COc1ccc(C2Nc3ccc4ccccc4c3-c3c2c(=O)oc2ccccc32)cc1 (centres undefined)	.	.	.	1.5*	3.2*
c1ccc(-c2oc3ncnc(NCCN4CCOCC4)c3c2-c2ccccc2)cc1	59.5	36.5*	83.9	65.2	76.5
O=C(N/N=C/c1ccccc1O)C1(O)c2ccccc2-c2ccccc21	.	.	.	10.4	12.6
COc1ccc(-n2c(=O)cc(N3CCN(Cc4ccccc4)CC3)[nH]c2=O)cc1	88.4	93.0	89.6	100.2	87.6
CCCCCCc1cc2cc(C(=O)Nc3cccc(OC)c3)c(=O)oc2cc1O	.	.	.	4.9	5.3*
CCN(CC)S(=O)(=O)c1ccc(C)c(NC(=O)CSc2ncc(C(F)(F)F)cc2Cl)c1	.	.	.	94.0	93.7
Nc1nc(NCc2ccco2)nc(N2CCCCC2)c1[N+](=O)[O-]	.	.	.	78.6	82.8
COc1ccc(CN(C(=O)CSc2nnc(-c3c[nH]c4ccccc34)o2)c2ccc(F)cc2)cc1OC	18.0*	11.1*	51.4	4.5	6.2
O=C(CSc1nnc(-c2cccnc2)n1-c1ccccc1)Nc1ccccc1	96.7	85.4	100.6	100.5	86.2
NC(=O)c1cc(-c2ccccc2)sc1NC(=O)CN1CCCCC1	.	.	.	47.0	47.7
CCOC(=O)c1ccccc1NC(=O)COC	89.9	92.1	89.1	98.0	91.8
CN1CCN(C2=C(Cl)C(=O)N(Cc3ccccc3)C2=O)CC1	89.2	39.1*	90.8	76.3	75.9
Cc1ccc(-c2nn(C)c(=O)c3ccccc23)cc1CNC(=O)Cn1nc(-c2ccccc2)c2ccccc2c1=O	86.4	1.6*	99.5	100.6	88.6
c1ccc2c(c1)[nH]c1c(NCC3CCCO3)ncnc12 (centres undefined)	86.8	70.1	93.0	79.7	72.1
C=C1C(=O)C=C2CN(C(=O)c3ccccc3)[C@@](Cc3ccc(F)cc3)(C(=O)OC)[C@@H]12	.	.	.	1.0*	0.9*
N#C/C(=C\c1cccc(Oc2ccc(C(F)(F)F)cc2[N+](=O)[O-])c1)c1nc2ccccc2[nH]1	.	.	.	88.4	84.7
Cc1c(NC2=C(Cl)C(=O)N(c3ccccc3Cl)C2=O)c(=O)n(-c2ccccc2)n1C	.	.	.	90.5	91.1
COc1cc(CNCc2ccccn2)ccc1OCC(N)=O	.	.	.	101.7	110.4
O=C(NCC(c1cccs1)N1CCOCC1)c1cc([N+](=O)[O-])ccc1Cl (centres undefined)	.	.	.	90.8	87.0
COc1ccc(OC)c(C(=O)C2COC(=O)C2)c1 (centres undefined)	48.8	25.6*	88.9	38.3	33.5
N#C/C(=C\c1ccco1)C(=O)NCC1CCCO1 (centres undefined)	.	.	.	98.6	104.5
CN1CC2=Cc3ccccc3OC23Oc2ccccc2C=C3C1	31.3	21.4*	78.1	34.6	10.2
CCOC(=O)c1[nH]c(C)c(C(=O)Nc2ccc(C)cc2C)c1C	66.7	37.6*	63.9	22.8	28.6
Cc1c(C(=O)OCCOC(C)C)[nH]c2c1C(=O)CC(c1ccco1)C2 (centres undefined)	57.4	41.5	63.7	13.0	11.8
SMILES	HUVEC prolif 384	H69AR inhibit	Fibroblast inh	PTEN del growth	bCat KO growth
COc1ccc(OC(C)C(=O)N2CCc3ccccc3C2)cc1 (centres undefined)	73.7	25.4*	96.4	32.5	31.6
Cn1c(=O)[nH]c(=O)c2c1nc(CN1CCN(c3cccc(Cl)c3)CC1)n2CCc1ccccc1	72.5	2.8*	85.0	73.9	79.3
Oc1ccc(CNc2ccc(F)cc2)c2cccnc12	77.4	55.3	85.2	10.0	11.9
Cc1nn(-c2nc3ccccc3s2)c(N)c1Sc1ccc(F)cc1	59.4	9.7*	17.8*	15.3	32.3
CCC1CCCCN1S(=O)(=O)c1ccc(C(=O)Nc2nnc(-c3cccs3)o2)cc1 (centres undefined)	64.5	20.5*	71.3	10.8	13.2
O=C(NC(NC(=S)Nc1c(Cl)cc(Cl)cc1Cl)C(Cl)(Cl)Cl)OCc1ccccc1 (centres undefined)	.	.	.	5.1	5.9*
O=C(NC(=S)Nc1ccc2c(c1)OCO2)c1ccc(Cl)cc1	.	.	.	64.0	0.2*
C=CCn1c(SCC(=O)NCc2ccc3c(c2)OCO3)nc2scc(-c3ccccc3)c2c1=O	82.8	66.3	102.0	79.2	77.8
O=[N+]([O-])c1cccnc1N1CCC(c2cc(-c3ccc(Cl)cc3Cl)n[nH]2)CC1	51.6	84.4	106.6	51.4	69.9
C[C@@H]1NC(=O)c2cc([N+](=O)[O-])cc(I)c2NCCCC[C@@H](C(N)=O)NC(=O)[C@H](CCC(=O)O)NC1=O	.	.	.	97.1	99.9
Cc1cc(NC2CCCCC2)nc(NCc2ccccc2)n1	.	.	.	3.2*	2.6*
COc1ccc(-c2c[n+]3c4n2CCCCC4=C(c2ccccc2)C3)cc1	46.9	47.7	35.9*	3.5*	3.8*
CCOC(=O)c1nnn(-c2nonc2N)c1COc1cc(C)c(Cl)c(C)c1	99.4	23.7*	102.1	.	.
Cc1ccc(NC(=O)CSc2nnc(-c3cccnc3)n2-c2ccc(C)cc2)cc1	78.8	26.5*	98.0	88.8	91.3
CCOC(=O)CCC(=O)Nc1cccc([N+](=O)[O-])c1	.	.	.	98.4	101.2
O=C(c1ccc(-c2nnc(Nc3ccccc3)c3ccccc23)cc1)N1C[C@H]2C[C@H](C1)c1cccc(=O)n1C2	99.1	95.2	98.4	93.0	105.9
O=c1cc(CNc2ccc(Br)cc2)nc2sccn12	.	.	.	82.8	86.5
N=c1c(C(=O)NCc2ccc3c(c2)OCO3)cc2c(=O)n3ccccc3nc2n1Cc1cccnc1	86.8	71.8	92.0	71.6	77.2
COC(=O)c1sc(N2C(=O)c3oc4ccccc4c(=O)c3C2c2cccs2)nc1C (centres undefined)	.	.	.	46.8	65.3
CC(=O)N1CCc2cc(S(=O)(=O)N3CCOCC3)ccc21	102.3	94.7	106.0	95.5	91.8
COc1ccc(-c2c[n+]3c(n2-c2ccccc2)CCCCC3)cc1	.	.	.	42.7	30.7
COc1ccccc1/C=C/C1(C(=O)NC2CCCC2)CC(=O)N1c1ccc(C)cc1 (centres undefined)	39.1	2.1*	47.6*	9.7	10.3
O=C(Nc1ccc2nc(-c3cccnc3)[nH]c2c1)C12CC3CC(CC(C3)C1)C2	6.0*	30.1*	47.5*	35.2	33.5
CCN(c1cccc(C(F)(F)F)c1)S(=O)(=O)c1ccc2c(c1)CCN2C(C)=O	89.3	17.5*	90.0	67.5	73.9
O=c1[nH]c(=O)n([C@H]2C[C@H](O)[C@@H](CO)O2)cc1F	62.0	14.7*	79.9	36.5	45.0
SMILES	HUVEC prolif 384	H69AR inhibit	Fibroblast inh	PTEN del growth	bCat KO growth
c1ccc2c(CCNc3ncnc4nc[nH]c34)c[nH]c2c1	65.1	20.1*	83.5	38.2	47.2
C/C(=N\O)C(=O)C(CN1CCCCC1)CN1CCCCC1	74.3	0.4*	15.1*	81.6	99.8
Cc1c(N2C(=O)C(=O)/C(=C(/O)c3ccc(Cl)cc3)C2c2ccccc2)c(=O)n(-c2ccccc2)n1C (centres undefined)	.	.	.	94.8	95.0
Cc1cc(NCCCO)n2c(nc3ccccc32)c1C#N	.	.	.	98.2	104.2
Cc1ccc2nc3c(cc(C(=O)NCc4ccccc4)c(=N)n3CCCn3ccnc3)c(=O)n2c1	49.4	65.8	87.2	.	.
CCOC(=O)c1c(NC(=O)C2COc3ccccc3O2)sc(C(C)=O)c1C (centres undefined)	22.8*	21.0*	83.8	62.6	66.5
CCOc1ccc2nc(NS(=O)(=O)Cc3ccccc3)sc2c1	51.9	20.6*	61.6	14.1	10.9

Screens deposited in PubChem BioAssay by SRMLSC.
